Assay outcomes as filed in PubChem.
FLuc stim CS: firefly luciferase counter-screen for stimulation assays | P08659 | ATPlite luciferase biochemical, luminescence, 10 min; 0 = ATP-free wells, 1 = DMSO control | activation factor at 10 µM | 200,000 tested, under 10 active;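 active = luciferase activation factor, scaled between plate controls, of at least 2 with compound at 10 µM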
Target sequence (P08659 whole entry, looked up): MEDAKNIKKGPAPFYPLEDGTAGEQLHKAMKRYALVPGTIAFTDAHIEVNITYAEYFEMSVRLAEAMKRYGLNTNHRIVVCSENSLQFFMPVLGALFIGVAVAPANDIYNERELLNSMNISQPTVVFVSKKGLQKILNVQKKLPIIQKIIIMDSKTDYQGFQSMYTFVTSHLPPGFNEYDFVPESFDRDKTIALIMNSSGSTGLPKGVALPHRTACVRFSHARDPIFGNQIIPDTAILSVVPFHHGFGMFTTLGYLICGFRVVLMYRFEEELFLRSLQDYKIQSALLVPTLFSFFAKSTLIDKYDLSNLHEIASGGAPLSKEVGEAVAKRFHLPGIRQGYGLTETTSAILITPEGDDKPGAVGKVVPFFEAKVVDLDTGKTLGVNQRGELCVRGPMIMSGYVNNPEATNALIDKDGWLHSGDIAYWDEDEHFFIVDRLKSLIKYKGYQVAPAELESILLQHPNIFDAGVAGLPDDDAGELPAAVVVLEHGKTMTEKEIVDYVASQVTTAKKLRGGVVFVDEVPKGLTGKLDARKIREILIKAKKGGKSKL
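System: cell-free luciferase reagent; medium: PBS as buffer for the ATP substrate; doses: test compounds dosed from 2 mM stocks in 100% DMSO; incubation: 10 min, room temperature; measured by: luminescence from luciferase reaction; read-out: luciferase activation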
HSP90 inh: blocks HSP90-mediated luciferase refolding in reticulocyte lysate | Rabbit reticulocyte lysate, luciferase refolding luminescence, 3 h | inhibition, % at 5.6 µM | 0.91% of 290,000 active | AID 1789;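 active = inhibition above the screen-wide mean plus 3 SD, computed separately per campaign, cut at about 16% in these data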;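 also: 0% = DMSO wells and 100% = 60 µM geldanamycin wells; inhibitors lower the luminescence because luciferase stays unfolded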
C8 TRAIL sens: sensitizes caspase-8 expressing cells to TRAIL; NB7+C8 cells + TRAIL, ATPlite viability luminescence; inhibition (viability loss, TRAIL sensitization), % at 10 µM; 1% of 360,000 active;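 active = compounds causing at least 50% loss of cell viability in the single-dose screen, relative to plate controls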
FLuc inh counter: inhibits firefly luciferase, flagging false hits in luciferase inhibition screens | P08659 | inhibition, % at 10 µM | ATPLite firefly luciferase biochemical luminescence, 10 min | 1.5% of 200,000 active | AID 1006;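 active = inhibition above about 50% when tested at 10 µM, limit read from the data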
PPC-1+TRAIL kill: PPC-1 cancer cell killing with TRAIL present; PPC-1 cells + TRAIL, ATPLite viability luminescence; cell killing (% activity), % at 4 µM or 5 µM; AID 1443; 0.41% of 220,000 active;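 active = cell killing above 50% in the first pass at 4 µM, then a duplicate retest at 5 µM averaging 50% or more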;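 also: plate controls were cells with TRAIL plus DMSO for no effect and medium-only wells lacking cells for full effect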
HSP90 inh confirm: HSP90 inhibition, confirmation assay; AID 1846; rabbit reticulocyte lysate, luciferase refolding luminescence, 3 h; inhibition, % at 5.9 µM; 64% of 2,300 active; shares compounds with HSP90 inh; in the data active = inhibition above about 18%;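 also: 0% = vehicle wells and 100% = reference inhibitor wells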
luciferase ctr: blocks native firefly luciferase in HSP90 counter-screen. AID 1847. inhibition, % at 5.9 µM. purified native firefly luciferase, luminescence. 48% of 2,300 active. shares compounds with HSP90 inh;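 active = inhibition above the mean inhibition of all tested sample wells plus 3 SD, cut at about 10% in these data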;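 also: 0% = DMSO with luciferase and 100% = wells lacking luciferase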
Numbers without * were called inactive; · = not tested or not shown. Only some compounds are listed: those with a hit (about 2% of all), similar ones and a draw of the others.

SMILES	FLuc stim CS	HSP90 inh	C8 TRAIL sens	FLuc inh counter	PPC-1+TRAIL kill	HSP90 inh confirm	luciferase ctr
COc1cc(/C=N/Nc2ccc(Cl)c(C(=O)O)c2)ccc1OC(=O)c1cccs1	1	21*	-3	-1	33	61*	-24
CCOc1ccccc1N1CCN(CC(=O)N(C)CC(=O)Nc2ccccc2CC)CC1	·	·	-12	·	·	·	·
CCOC(=O)C(CCCP(=O)(c1ccccc1)c1ccccc1)(NC(C)=O)C(=O)OCC	·	23*	8	·	21	-9	-12
COc1ccc(O)c(/C=N/n2c(-c3ccco3)csc2=Nc2cccnc2)c1	1	2	-3	-3	26	·	·
Cn1c(=O)c2cc(S(=O)(=O)Nc3cc(C(=O)O)cc(C(=O)O)c3)ccc2n(C)c1=O	1	-2	-6	-1	5	·	·
COc1ccc2[nH]c(O)c(N=NC(=O)Cc3cccs3)c2c1	·	23*	1	·	0	-9	-17
O=C(NCCc1cccc(Cl)c1)c1ccc(OC2CCN(Cc3ccccn3)CC2)cc1	·	22*	11	·	·	19*	-6
Cc1n[nH]c(=S)n1/N=C/c1ccc(-c2ccccc2[N+](=O)[O-])o1	1	1	6	1	8	·	·
COc1ccc2cc(C#N)c(SCC(=O)Nc3nonc3C)nc2c1	·	-3	-14	·	·	·	·
COCCn1c(C)cc(C(=O)CSc2nc3ccccc3o2)c1C	0.8	1	21	18	10	·	·
Cc1ccc2nc(-c3cc(-c4ccccc4)no3)cn2c1	·	25*	57*	·	33	69*	58*
CCN(CC)CCN(Cc1cc2cc3c(cc2[nH]c1=O)OCO3)C(=S)NC	·	29*	-12	·	·	-1	-4
Cc1cc(/C=C2\SC(=S)N(C)C2=O)c(C)n1-c1ccc(O)cc1	·	60*	30	·	17	82*	82*
COC(=O)c1ccc(COc2ccc(C(C)(C)C)cc2)o1	·	29*	4	·	·	35*	-20
Cc1cccc(NC(=O)CSc2nc(=O)n(CCN3CCOCC3)c3c2CCCC3)c1C	·	·	1	·	·	·	·
CCCCC(=O)N(C)c1c(CC)nc2c(OCC(=O)c3ccc(F)cc3)cccn12	·	·	-5	·	·	·	·
CN(C)c1ccc(-c2cc(NC=O)c3ncc(-c4ccc(F)c(Cl)c4)n3c2)cc1	·	·	-6	·	·	·	·
CCOC(=O)c1ccccc1N/C=C/C(=O)c1ccccc1	·	0	13	·	·	·	·
CNC(=O)COC(=O)c1c2c(nc3ccccc13)CCC2	·	5	0	·	12	·	·
CN(C)Cc1csc(Nc2ccc(C(F)(F)F)cn2)n1	·	·	3	·	·	·	·
O=C(Nc1cc(S(=O)(=O)Nc2ccc(Cl)cc2)ccc1O)c1ccc(S(=O)(=O)N2CCCCCC2)cc1	1	1	-5	-4	12	·	·
NS(=O)(=O)c1c(Sc2ccccc2C(=O)O)ccc2ccccc12	·	23*	4	·	·	20*	-17
CCOc1c2ccoc2nc2c(OC)c(OC)ccc12	0.6	-2	14	37	4	·	·
N#CCC(=O)N/N=C\c1cccc(OC/C=C/c2ccccc2)c1	·	21*	-4	·	·	26*	-26
O=C(NC1=NCCS1)C1COc2ccccc2O1 (stereo unspecified)	0.2	79*	43	76*	29	92*	81*
SMILES	FLuc stim CS	HSP90 inh	C8 TRAIL sens	FLuc inh counter	PPC-1+TRAIL kill	HSP90 inh confirm	luciferase ctr
COc1ccccc1/C=C/C(=O)Nc1cccc(C(C)=O)c1	0.8	-3	-4	17	9	·	·
Cc1ccc(C(=O)n2c3ccccc3c3ccccc32)cc1	1	17*	16	-4	32	-1	-20
COc1ccc(CNC(=O)C(c2ccncc2)N(C(=O)Cc2cccs2)c2ccccc2)cc1 (stereo unspecified)	1.1	1	-2	-6	11	·	·
Cc1cccc(CC(=O)N2CCC(N3CCC(C(=O)N4CCOCC4)CC3)CC2)c1	1.1	51*	3	-11	11	-7	-8
O=C(Nc1nnc(-c2ccc(F)cc2)s1)c1ccco1	·	50*	23	·	·	-4	-14
CCOc1ccc(CNS(=O)(=O)c2c(C)nc3sccn3c2=O)cc1OC	·	-2	-13	·	·	·	·
